Data from ChEMBL document CHEMBL1124869, “Synthesis and anti-HIV activity of several 2'-fluoro-containing pyrimidine nucleosides” (J Med Chem, 1990).
Values after ≈ are worked out from the molar mass of the structure shown. Values joined by “and” are separate entries in the source; they are usually repeats but may differ in a detail not shown here. Equal entries are not always repeated.

Experiments:
CCRF-CEM [1] = assay: Cellular toxicity was measured in CEM cells after 8 days.50 tissue culture infectious doses were used.; assay type: functional, Homo sapiens
CCRF-CEM [2] = assay: Antiviral test was performed against HIV (LAV strain) on CEM cells using 50 tissue culture infectious units.; assay type: functional; conditions: Homo sapiens, read-out: ID50 (the source's name)
How it was run: (§1)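 CEM-SS T cells infected with HIV-1 LAV strain. Inoculum was 50 or 30 tissue culture infectious units, depending on the assay. Viral replication was read as p24 core antigen in the culture supernatant by sandwich ELISA. Activity is expressed as 50% inhibitory dose (ID50) and 50% tissue culture inhibitory dose (TCID50).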

CCRF-CEM [3] = assay: Antiviral test was performed against HIV (LAV strain) on CEM cells using 30 tissue culture infectious units; assay type: functional, Homo sapiens; how it was run: as §1
CCRF-CEM [4] = assay: (§2) Antiviral test was performed against HIV (LAV strain) on CEM cells using 30 tissue culture infectious units. T; assay type: functional, Homo sapiens; how it was run: as §1
Homo sapiens [5] = species on record: Homo sapiens; assay: Bone marrow toxicity was measured against human colony forming units-granulocyte monocyte (CFU-GM), concentration is 1.0 uM
How it was run: (§3)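 Colony formation by normal human granulocyte-monocyte progenitors (CFU-GM) was scored in the presence of 0.1, 1.0 or 10.0 μM drug. Results are given as percent colony survival relative to control, mean ± deviation.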

Homo sapiens [6] = species on record: Homo sapiens; assay: Bone marrow toxicity was measured against human colony forming units-granulocyte monocyte (CFU-GM), concentration is 10.0 uM; how it was run: as §3
Mo [7] = assay: (§4) In vitro Antiviral activity against MO cell lines; assay type: functional; conditions: Homo sapiens, read-out: ID50 (the source's name)
How it was run: (§5)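 Freshly isolated monocyte/macrophage cells were infected with the monocytotropic HIV Pan Data Strain (PDS). Antiviral endpoint was p24 viral antigen.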

Mo [8] = assay: as §4; assay type: functional, Homo sapiens; how it was run: as §5
PBL [9] = assay: (§6) In vitro Antiviral activity against PBL cell lines; assay type: functional; conditions: Homo sapiens, read-out: ID50
PBL [10] = assay: as §6; assay type: functional, Homo sapiens
T-cell [11] = assay: (§7) In vitro Antiviral activity against T-cell lines; assay type: functional; conditions: Homo sapiens, read-out: ID50 (the source's name)
How it was run: (§8)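 Freshly isolated T cells were stimulated with PHA mitogen and then infected with HIV HTLV-IIIB. Antiviral endpoint was p24 antigen at 10 days postinfection. Cell viability served as the toxicity endpoint.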

T-cell [12] = assay: as §7; assay type: functional, Homo sapiens; how it was run: as §8
U-937 [13] = assay: (§9) In vitro Antiviral activity against U937 cell lines; assay type: functional; conditions: Homo sapiens, read-out: ID50 (the source's name)
U-937 [14] = assay: as §9; assay type: functional, Homo sapiens
CCRF-CEM [15] = assay: Cellular toxicity was measured in CEM cells after 8 days; assay type: functional, Homo sapiens
CCRF-CEM [16] = assay: (§10) In vitro antiviral activity against CEM cell lines; assay type: functional, Homo sapiens; how it was run: as §1
CCRF-CEM [17] = assay: as §2; assay type: functional; conditions: Homo sapiens, read-out: ID50 (the source's name); how it was run: as §1
CCRF-CEM [18] = assay: as §10; assay type: functional; conditions: Homo sapiens, read-out: ID50 (the source's name); how it was run: as §1
[19] = (§11) In vitro antiviral activity against (monocyte macrophages) cell lines; assay type: functional; conditions: Homo sapiens; read-out: ID50 (the source's name); how it was run: as §5
[20] = as §11; assay type: functional, Homo sapiens; how it was run: as §5
PBL [21] = assay: (§12) In vitro antiviral activity against PBL cell lines; assay type: functional; conditions: Homo sapiens, read-out: ID50 (the source's name)
PBL [22] = assay: as §12; assay type: functional, Homo sapiens
T-cell [23] = assay: (§13) In vitro antiviral activity against T-cells; assay type: functional; conditions: Homo sapiens, read-out: ID50 (the source's name); how it was run: as §8
T-cell [24] = assay: as §13; assay type: functional, Homo sapiens; how it was run: as §8
U-937 [25] = assay: (§14) In vitro antiviral activity against U937 cell lines; assay type: functional, Homo sapiens
U-937 [26] = assay: as §14; assay type: functional; conditions: Homo sapiens, read-out: ID50 (the source's name)

## Cc1cn([C@@H]2O[C@H](CO)C=C2F)c(=O)[nH]c1=O
CCRF-CEM [1]
  cytotoxic concentration in CEM cells: 9.7 µg/mL
CCRF-CEM [2]
  IC50: > 25 µg/mL

## Cc1cn([C@@H]2O[C@H](CO)[C@@H](N=[N+]=[N-])[C@H]2F)c(=O)[nH]c1=O
CCRF-CEM [1]
  cytotoxic concentration in CEM cells: 2.6 µg/mL
CCRF-CEM [2]
  IC50: > 28.5 µg/mL

## Cc1cn([C@@H]2O[C@H](CO)C[C@H]2F)c(=O)[nH]c1=O
CCRF-CEM [3]
  TCID50: >25 µg/mL
CCRF-CEM [2]
  IC50: > 25 µg/mL

## Nc1ccn([C@@H]2O[C@H](CO)C[C@@H]2F)c(=O)n1
CCRF-CEM [4]
  ID50: 0.9 µg/mL (≈ 3.93 µM)
CCRF-CEM [1]
  cytotoxic concentration in CEM cells: >23 µg/mL and 61.9 µg/mL
CCRF-CEM [2]
  IC50: 2.3 µg/mL (≈ 10 µM)
Homo sapiens [5]
  Toxicity: 37.6
Homo sapiens [6]
  Toxicity: 0
Mo [7]
  IC50: 1 µg/mL (≈ 4.36 µM)
Mo [8]
  TCID50: 3.3 µg/mL
PBL [9]
  IC50: < 2 µg/mL
PBL [10]
  TCID50: 11 µg/mL
T-cell [11]
  IC50: 0.33 µg/mL (≈ 1.44 µM)
T-cell [12]
  TCID50: 10 µg/mL
U-937 [13]
  IC50: 0.14 µg/mL (≈ 0.611 µM)
U-937 [14]
  TCID50: 7.7 µg/mL

## Nc1ccn([C@@H]2O[C@H](CO)C=C2F)c(=O)n1
CCRF-CEM [4]
  ID50: 10.9 µg/mL (≈ 48 µM)
CCRF-CEM [2]
  IC50: 1.3 µg/mL (≈ 5.72 µM)

## O=c1ccn(C2OC(CO)CC2F)c(=O)[nH]1 (stereo not drawn)
CCRF-CEM [1]
  cytotoxic concentration in CEM cells: 57 µg/mL
CCRF-CEM [2]
  IC50: > 10 µg/mL

## Nc1ccn([C@H]2CC[C@@H](CO)O2)c(=O)n1 [ZALCITABINE]
CCRF-CEM [15]
  TCID50: 1.3 µg/mL
CCRF-CEM [2]
  IC50: 0.007 µg/mL (≈ 0.0331 µM)

## Cc1cn([C@H]2C[C@H](N=[N+]=[N-])[C@@H](CO)O2)c(=O)[nH]c1=O [ZIDOVUDINE]
CCRF-CEM [16]
  TCID50: >3 µg/mL
CCRF-CEM [17]
  IC50: 0.53 µg/mL (≈ 1.98 µM)
CCRF-CEM [2]
  IC50: 0.08 µg/mL (≈ 0.299 µM)
CCRF-CEM [18]
  IC50: 0.03 µg/mL (≈ 0.112 µM)
Homo sapiens [6]
  Toxicity: 23.6
[19]
  IC50: 0.1 µg/mL (≈ 0.374 µM)
[20]
  TCID50: 10 µg/mL
PBL [21]
  IC50: 0.0003 µg/mL (≈ 0.00112 µM)
PBL [22]
  TCID50: 3 µg/mL
T-cell [23]
  IC50: 0.033 µg/mL (≈ 0.123 µM)
T-cell [24]
  TCID50: 100 µg/mL
U-937 [25]
  TCID50: 7.5 µg/mL
U-937 [26]
  IC50: 0.03 µg/mL (≈ 0.112 µM)
